Source: PubChem BioAssay
Compounds with a hit are over-represented: about 9.2% of the library has one in this group of screens.
HCT116 PTEN-null – suppresses growth of cells with PTEN deletion; HCT116 PTEN-null viability, CellTiter-Glo, 60 h; stronger effect = lower value; viability, % at 10 µM; AID 827; hit rate 1.2% among 140,000;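 active means viability at or below a set limit, 4 SD under the median of all tested compounds, cut at about 3.7% in these data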;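 further: PTEN knockout HCT116 line with beta catenin targeted HCT116 as companion control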
bCat KO growth – beta-catenin-lacking colon tumor cell growth suppression; HCT116 beta-catenin knockout viability, CellTiter-Glo, 60 h; stronger effect = lower value; viability, % at 10 µM; hit rate 1.5% among 140,000;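 active means viability at or under a set limit, the compound median less 4 SD, cut at about 6% in these data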;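 further: 0% = Hyamine 1622 control at 20 µM and 100% = untreated cell control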
Autophagy mod – autophagy modulation, high-content screen; hit rate 0.98% among 190,000; calls only at 10 µM (by protocol); MEF GFP-LC3 puncta imaging; test concentration mostly 10 µM;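 active means percentage of spot-positive cells more than 3 SD above its plate mean, without a fluorescence outlier flag or 80% toxicity; inconclusive means no clear call, values can overlap the other calls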;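 further: spot-positive cell cutoff set from DMSO-treated cells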
Lmaj promast – inhibitors of Leishmania major promastigote growth; hit rate 9% among 200,000; inhibition, % at 10 µM; Leishmania major promastigotes, resazurin fluorescence viability; AID 1063; in the data active means inhibition above about 50%;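 further: promastigotes grown with compound for 44 hours at 28 °C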
Dynein transport – blocks dynein driven cargo transport along microtubules | 3617.4 mouse cells, GR-EGFP nuclear translocation imaging; test concentration mostly 20 µM; stimulated with dexamethasone, 1 µM; stronger effect = lower value | z-score, hits read low | hit rate 0.47% among 220,000;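 active means plate z-score of nuclear minus cytoplasmic receptor signal below a set negative limit, without overly bright fluorescence or cell loss, cut at about -3.5 in these data, passing the limit was not always enough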;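 further: z-score of nuclear minus cytoplasmic ring GR-EGFP intensity difference per well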
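Schedule: 48 h induction, then 1 h compound, then 30 min agonist, 37 °C. Buffer or medium: tetracycline-free induction medium containing charcoal-stripped FBS. Reagent: 1.0 µM final dexamethasone stimulus. Evaluation: nuclear versus cytoplasmic GR-EGFP signal, averaged per well. Signal: high-content fluorescence imaging after fixation.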
Active calls of the source: *; i = inactive; ? = inconclusive; . = not tested or not shown; + = active, no number.

SMILES	HCT116 PTEN-null	bCat KO growth	Autophagy mod	Lmaj promast	Dynein transport
O=C(COC(=O)/C=C/c1ccc(Cl)cc1)Nc1ccccc1	.	.	i	-6	0.76
CC(=O)[C@H]1CC[C@H]2[C@@H]3C[C@H](C)C4=CC(=O)CC[C@]4(C)[C@H]3[C@@H](O)C[C@]12C	84	90	i	6	-0.49
COc1ccc(CCNC(=O)c2ccc(N(C)S(=O)(=O)c3ccc(C)cc3)cc2)cc1	.	.	i	17	0.63
COc1cc2c(cc1OC)C(C)N(S(=O)(=O)c1cn(C)cn1)CC2 (stereo not drawn)	.	.	.	.	1.1
O=C(CSc1nnc2ccccn12)N1CCc2ccccc21	.	.	i	-7	-0.62
Cc1ccc(C(=O)c2c(NC(=O)CSc3nnc(N)s3)sc3c2CCCC3)cc1	79	80	i	76*	0.16
CC1CCN(c2cc(=O)n(C3CCCCC3)c(=O)[nH]2)CC1	93	85	i	-6	-0.26
CC(C)c1ccc(OCC(O)CN2CCN(c3ccccc3)CC2)cc1 (stereo not drawn)	89	97	i	87*	3.4
Cn1c(N2CCOCC2)cc(=O)n(C)c1=O	.	.	i	2	-0.96
COc1ccc2c(c1)c(CC(=O)Nc1cccc(S(N)(=O)=O)c1)c(C)n2C(=O)c1ccc(Cl)cc1	.	.	.	.	0.2
CN1CCN(CC(=O)n2c3c(c4ccccc42)CCCC3)CC1	92	92	+	75*	-0.18
CN(C)C(C(=O)NC1CCCCC1)c1ccc(Cl)cc1 (stereo not drawn)	67	74	i	5	0.43
C=CCOC(=O)C1=C(C)NC(SCC)=C(C#N)C1c1ccc(Cl)cc1 (stereo not drawn)	8	9	i	100*	1.8
CCC(=O)NC(c1ccc([N+](=O)[O-])cc1)c1c(O)ccc2ccccc12 (stereo not drawn)	92	81	i	69*	-0.43
Cc1ccc(/C=C/C(=O)N2CCCC(C(N)=O)C2)o1 (stereo not drawn)	.	.	.	.	0.77
Cc1sc(NC(=O)c2ccco2)c(C(c2cccnc2)N2CCN(c3ccc(F)cc3)CC2)c1C (stereo not drawn)	15	10	i	80*	-0.58
C(=N\Nc1nc2ccccc2[nH]1)/c1c[nH]c2ccccc12	14	9	i	99*	-0.12
CN(C)/C=N/S(=O)(=O)c1cccn1-c1ncc(C(F)(F)F)cc1Cl	.	.	i	1	-0.083
CCn1cc([N+](=O)[O-])c(C(=O)Nc2nc(-c3ccc(C)cc3)c(C)s2)n1	3.3*	6	i	9	0.26
CCN1CCN(C(=O)C2c3cc(OC)c(OC)cc3C(=O)N(C)C2c2ccc(SC)cc2)CC1 (stereo not drawn)	94	89	i	76*	2.9
O=C(/C=C/c1ccccc1)c1ccc2c(c1)OCCCCO2	5	3.5*	i	44	-2.3
CC1=C(C(=O)OCCOC(C)C)C(c2cc3c(cc2Br)OCO3)CC(=O)N1 (stereo not drawn)	104	94	i	98*	0.84
Cc1ccc(Nc2c(-c3cccnc3)nc3ccc(Br)cn23)cc1	.	.	+	16	0.32
O=C(CNS(=O)(=O)c1c(Cl)cccc1Cl)OCc1csc(-c2ccccc2)n1	96	94	i	57*	0.12
CC(C)CN1CCNC(=O)C1CC(=O)NCCCN1CCCc2ccccc21 (stereo not drawn)	.	.	i	-3	-0.27
SMILES	HCT116 PTEN-null	bCat KO growth	Autophagy mod	Lmaj promast	Dynein transport
COc1cc(C(=O)O/N=C(\N)Cc2ccc([N+](=O)[O-])cc2)cc(OC)c1OC	.	.	.	.	-1.6
Cc1nc2c3ccccc3[nH]c(=O)n2n1	96	101	i	-6	-0.35
CC(C)c1cccc(C(C)C)c1OCCCCN1CCCC1	89	86	i	92*	-0.24
Cc1ccc(Nc2cnn(C34CC5CC(CC(CC(=O)O)(C5)C3)C4)c(=O)c2Cl)cc1	88	90	i	1	0.069
Cc1nc(-c2ccccc2)sc1C(=O)/C=C/c1ccc(Cl)cc1	21	20	i	63*	-0.35
Cc1ccc(-n2c(=O)c3c4c(sc3n3c(=S)[nH]nc23)CCC4)cc1	.	.	.	.	-0.51
CC(=O)NC(Cc1ccccc1C)C(=O)NC1CCN(c2ncccc2[N+](=O)[O-])CC1 (stereo not drawn)	98	97	i	-6	-0.061
C/C(=N\n1cnnc1)c1ccc(C#N)cc1	.	.	i	-8	0.32
O=C(CN1CCN(C2CCCCC2)CC1)NCCC1=CCCCC1	100	87	i	94*	-0.12
COCCNc1nc(-c2ccccc2)nc2ccccc12	.	.	i	84*	-0.58
COc1ccc(/C=C2\CCC/C(=C\C=N\N(C)C)C2=O)cc1	.	.	i	93*	-2.7
COC(=O)Cn1c2ccc(OC)cc2c2nc3ccccc3nc21	75	63	i	-2	-0.25
O=C(c1cccc(C(F)(F)F)c1)C1CCCN(Cc2ccc(OCCO)cc2)C1 (stereo not drawn)	.	.	i	81*	-0.091
Cc1ccc(N/N=C(\C#N)C(=N)N2CCCCC2)cc1	.	.	.	.	0.2
Cc1ccc(SCc2cn3ccccc3n2)cc1	.	.	.	.	0.61
CCN(CC)C(=O)Cn1cc(C(=O)C(=O)N2CCc3ccccc32)c2ccccc21	.	.	i	4	-0.16
Nc1c(C(=O)OCC2CCCO2)c2nc3ccccc3nc2n1-c1ccc2c(c1)OCCO2 (stereo not drawn)	86	85	i	54*	-1.2
CN(C1CCCC1)C1CCN(C(=S)Nc2cc(F)cc(F)c2)CC1	.	.	i	77*	0.67
C=C(C)c1cccc(C(C)(C)NC(=O)Nn2cnnc2)c1	105	90	i	3	2.4
COc1cc(C(=O)NC2CCCc3ccccc32)ccc1OCC(=O)Nc1ccc(F)cc1 (stereo not drawn)	81	72	i	-2	-0.23
CC1CCN(CCCCOc2ccccc2Br)CC1	79	79	i	100*	-0.95
Nc1ccc(Nc2nc(-c3ccncc3)cs2)cc1	45	52	i	81*	-0.54
C=CCc1cc(Cl)ccc1OC(=O)Nc1cccc(Cl)c1	.	.	.	.	-0.51
NC(=S)N/N=C\c1ccccc1OCc1ccccc1	56	31	i	68*	-0.98
CCC1=NN2C(=N)/C(=C\c3ccc(OCc4cc(=O)n5nc(CC)sc5n4)c(OC)c3)C(=O)N=C2S1	.	.	i	-4	-0.74
CC(C)(C)c1ccc(OCCON2C(=O)CCC2=O)c(Cl)c1	.	92	i	-2	-0.14
O=C(CSc1nc(C2CC2)nc2ccccc12)N1c2ccccc2Sc2ccccc21	65	70	i	50*	-0.41
